In this test the target is Protein kinase C alpha type (Homo sapiens, UniProt P17252). Briefly: Displacement of [3H]-PDBu from recombinant human PKCalpha at 30 uM by scintillation counter method relative to control. The procedure, abridged: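 Competition of 2 nM [3H]PDBu by test ligand at a single fixed concentration (value in line); 50 mM Tris-HCl pH 7.4, 100 μg/mL porcine brain phosphatidylserine, 5 mg/mL bovine IgG, 0.003% Tx-100, 20 ng/tube enzyme; 0.1 mM Ca2+ for PKCα, 1 mM EGTA for PKCε. 5 min at 37 °C, PEG precipitation, bound and free counted separately; nonspecific with 10 μM cold PDBu; triplicates.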
A general note: In a radioligand displacement assay an active substance lowers the binding of a labelled ligand.

Regarding `Cc1ccc(-c2cn(CC3(CO)C/C(=C\CC(CC(C)C)CC(C)C)C(=O)O3)nn2)cc1` (stereo unspecified), the Inhibition is 21%.

As a reminder, the Inhibition is the change of the read-out against control, counted positive when it falls.

Source of the values: BindingDB's records for doi:10.1021/acs.jmedchem.1c00739 (2021).
